Measured values taken from ChEMBL document CHEMBL3861992 (Bioorg Med Chem Lett, 2016).
Activity calls are given as the source filed them. The rule behind the calls is not given here.

Tests used:
[1] = molecular target: Microtubule-associated protein tau (Homo sapiens, UniProt P10636); experiment: Inhibition of recombinant human TAU three-repeat microtubule-binding domain aggregation expressed in Escherichia coli after 16 hrs by thioflavin T fluorescence assay
[2] = molecular target: Amyloid-beta precursor protein (Homo sapiens, UniProt P05067); experiment: Inhibition of amyloid beta (1 to 42 residues) (unknown origin) aggregation after 24 hrs by thioflavin T fluorescence assay
Sequence of Amyloid-beta precursor protein (P05067 whole entry, the tested form may be a part): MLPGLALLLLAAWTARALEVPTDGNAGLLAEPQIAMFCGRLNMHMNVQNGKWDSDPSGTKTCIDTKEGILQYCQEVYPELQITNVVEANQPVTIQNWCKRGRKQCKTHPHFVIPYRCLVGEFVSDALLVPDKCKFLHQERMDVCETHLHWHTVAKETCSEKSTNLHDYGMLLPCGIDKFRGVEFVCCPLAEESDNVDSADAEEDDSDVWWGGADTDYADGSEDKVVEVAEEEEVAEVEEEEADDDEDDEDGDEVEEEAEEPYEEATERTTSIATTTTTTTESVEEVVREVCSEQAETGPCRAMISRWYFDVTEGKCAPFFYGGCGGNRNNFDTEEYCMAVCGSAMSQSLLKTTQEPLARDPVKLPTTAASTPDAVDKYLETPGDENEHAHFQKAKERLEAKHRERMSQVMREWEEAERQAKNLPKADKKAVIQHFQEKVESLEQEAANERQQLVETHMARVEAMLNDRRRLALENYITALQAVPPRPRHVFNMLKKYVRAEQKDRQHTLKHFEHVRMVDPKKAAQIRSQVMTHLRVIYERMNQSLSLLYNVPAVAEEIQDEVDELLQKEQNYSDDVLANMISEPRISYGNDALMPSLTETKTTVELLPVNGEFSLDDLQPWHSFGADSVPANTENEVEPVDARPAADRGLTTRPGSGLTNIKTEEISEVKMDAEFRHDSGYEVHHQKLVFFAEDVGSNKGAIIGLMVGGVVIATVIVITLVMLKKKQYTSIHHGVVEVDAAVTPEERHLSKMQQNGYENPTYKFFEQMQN

[3] = Cmax in Sprague-Dawley rat at 50 mg/kg, po after 30 mins by LC-MS/MS analysis; format: ADME, organism-based; parameters: dose 50 mg/kg, route oral; settings: in vivo
Method in brief: (§1)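 SD rats dosed orally at 50 mg/kg; plasma drug levels followed up to 3 h. Mean ± SD, n = 3.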

[4] = Drug uptake in Sprague-Dawley rat brain at 50 mg/kg, po after 3 hrs by LC-MS/MS analysis; format: ADME, organism-based; settings: read-out: Drug uptake
Method in brief: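 Brains collected from SD rats 3 h after a 50 mg/kg oral dose; tissue drug concentration measured per g tissue. Mean ± SD, n = 3.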

Mus musculus = experiment: In vivo inhibition of human tau aggregation in JNPL3 human tau P301L transgenic mouse model assessed as reduction in amount of sarkosyl-insoluble tau in brain at 20 to 40 mg/kg/day, po for 4 weeks by ELISA; format: functional, organism-based
[5] = Drug uptake in Sprague-Dawley rat plasma at 5 mg/kg, iv up to 3 hrs by LC-MS/MS analysis; format: ADME, organism-based; settings: in vivo
Method in brief: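 SD rats given 5 mg/kg intravenously; plasma concentrations sampled up to 3 h post-dose. Mean ± SD, n = 3.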

[6] = Tmax in mouse; format: ADME, organism-based; settings: in vivo
[7] = Plasma concentration in Sprague-Dawley rat at 50 mg/kg, po after 3 hrs by LC-MS/MS analysis; format: ADME, organism-based; method in brief: as §1

Sequence of Microtubule-associated protein tau (P10636 whole entry, the tested form may be a part): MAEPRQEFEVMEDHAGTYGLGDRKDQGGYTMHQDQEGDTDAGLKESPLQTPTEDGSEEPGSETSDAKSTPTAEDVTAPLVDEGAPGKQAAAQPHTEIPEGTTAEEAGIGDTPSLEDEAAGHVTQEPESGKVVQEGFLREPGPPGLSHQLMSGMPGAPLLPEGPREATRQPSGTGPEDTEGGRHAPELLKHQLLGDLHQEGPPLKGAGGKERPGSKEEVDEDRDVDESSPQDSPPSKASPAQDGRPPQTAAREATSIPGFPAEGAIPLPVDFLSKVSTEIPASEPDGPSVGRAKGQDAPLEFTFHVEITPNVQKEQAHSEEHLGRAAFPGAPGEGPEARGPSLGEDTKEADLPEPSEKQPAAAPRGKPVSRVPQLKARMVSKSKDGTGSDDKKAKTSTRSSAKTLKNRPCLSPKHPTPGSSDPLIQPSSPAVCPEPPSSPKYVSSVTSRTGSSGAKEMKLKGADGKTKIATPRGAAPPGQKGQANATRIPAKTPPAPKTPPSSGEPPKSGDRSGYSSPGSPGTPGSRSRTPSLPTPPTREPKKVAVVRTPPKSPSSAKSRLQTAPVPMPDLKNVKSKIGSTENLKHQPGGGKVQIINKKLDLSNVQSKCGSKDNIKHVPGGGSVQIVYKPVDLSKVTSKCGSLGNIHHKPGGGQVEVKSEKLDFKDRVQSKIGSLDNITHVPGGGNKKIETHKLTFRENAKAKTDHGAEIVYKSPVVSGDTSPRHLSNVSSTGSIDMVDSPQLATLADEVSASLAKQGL

SMILES	IC50 [1] [nM]	IC50 [2] [nM]	further results
COc1cc(/C=C/C(=O)CC(=O)/C=C/c2cccc(O)c2OC)ccc1O	710	1900	
COc1cc(OCc2ccccc2)ccc1/C=C/C(=O)CC(=O)/C=C/c1ccc2cc[nH]c2c1	610	5400	
COc1ccc(/C=C/C(=O)CC(=O)/C=C/c2ccc(O)c(OC)c2)cc1O	520	2100	
COc1cc(OCC2CCCO2)ccc1/C=C/C(=O)CC(=O)/C=C/c1ccc2cc[nH]c2c1 (stereo not drawn)	420	2500	
COc1cc(/C=C/C(=O)CC(=O)/C=C/c2cccnc2)ccc1O	> 10000	> 10000	
COc1cc(/C=C/C(=O)CC(=O)/C=C/c2c(O)cccc2OC)ccc1O	910	1600	
COc1cc(/C=C/C(=O)CC(=O)/C=C/c2ccc(O)c(OC)c2)ccc1O [CURCUMIN]			concentration at 3 h [4]: 13 ng/g
COc1cc(/C=C/C(=O)CC(=O)/C=C/c2cc(O)ccc2OC)ccc1O	600	1300	
COc1cc(/C=C/C(=O)CC(=O)/C=C/c2ccccc2)ccc1O	1400	2200	
COc1ccc(O)c(/C=C/C(=O)CC(=O)/C=C/c2ccc(O)c(OC)c2)c1	920	1800	
COc1cc(/C=C/C(=O)CC(=O)/C=C/c2cccc(OC)c2O)ccc1O	690	5400	
COc1cc(/C=C/C(=O)CC(=O)/C=C/c2ccc3c(c2)OCO3)ccc1O	1200	3700	
COc1cc(O)ccc1/C=C/C(=O)CC(=O)/C=C/c1ccc(O)cc1OC	> 10000	4600	

The next lines start with results.

IC50 [1] [nM]	IC50 [2] [nM]	SMILES	further results
330	470	COc1cc(OCc2ccccn2)ccc1/C=C/C(=O)CC(=O)/C=C/c1ccc2cc[nH]c2c1	Cmax [3]: 5.7 ng/mL; concentration at 3 h [4]: 1 ng/g
2000	760	COc1cc(/C=C/C(=O)CC(=O)/C=C/c2ccco2)ccc1O	
230	520	COc1cc(O)ccc1/C=C/C(=O)CC(=O)/C=C/c1ccc2cc[nH]c2c1	
420	590	COc1cc(/C=C/C(=O)CC(=O)/C=C/c2ccc3ccccc3c2)ccc1O	
	500	CN(C)c1ccc2nc3ccc(=[N+](C)C)cc-3sc2c1 [METHYLENE BLUE ANHYDROUS]	
700	610	COc1ccc(/C=C/C(=O)CC(=O)/C=C/c2ccc3cc[nH]c3c2)c(OC)c1	
1400	930	COc1ccc(/C=C/C(=O)CC(=O)/C=C/c2ccc(O)c(OC)c2)c(O)c1	
440	420	COc1cc(/C=C/C(=O)CC(=O)/C=C/c2ccc3cc[nH]c3c2)ccc1O	
320	1100	COc1cc(O)cc(/C=C/C(=O)CC(=O)/C=C/c2ccc(O)c(OC)c2)c1	
580	920	COc1cc(/C=C/C(=O)CC(=O)/C=C/c2ccc(O)cc2OC)ccc1O	
660	1200	COc1cc(OCc2ccccn2)ccc1/C=C/c1cc(/C=C/c2ccc3cc[nH]c3c2)[nH]n1	inhibition (Mus musculus): Active; Drug uptake [5]: Active; concentration at 3 h [4]: 276 ng/g; Tmax [6]: 6 h; concentration at 3 h [7]: 466 ng/mL
